Shown are actives, neighbours in structure and some others; about 5.1% of the full set was active somewhere.
STAT1 act: activators of IFN-gamma induced STAT1 signaling; AID 932; NIH 3T3 STAT1-luciferase reporter, luminescence; 100% = IFN-gamma alone, no compound; hit rate 2.6% among 200,000; activation (% of control), % at 5.5 µM;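 active = activation above the screen-wide mean activation plus 3 SD, cut at about 130% in these data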;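 also: raw ratio to IFN-gamma control signal so 100% means no change and 0% no light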
APP 5'UTR act: activates APP 5'UTR luciferase reporter. SH-SY5Y APP 5'UTR luciferase reporter, luminescence; zero percent = DMSO vehicle wells. activation, % at 2 µM. AID 1276. hit rate 1% among 190,000;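 active = activation above a set limit, based on mean plus 3 SD of controls, cut at about 140% in these data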
NF-kB expr up: raises NF-kB expression in human neuronal cells; NF-kB reporter expression; active compounds read high; fold change at 12.5 µM; hit rate 1.6% among 190,000; AID 1239; in the data active = fold change above about 3.3
STAT3 inh: STAT3 signaling inhibition. U3A cells, IL-6 STAT3-luciferase reporter, luminescence; host cell line lacks STAT1. inhibition, % at 5.5 µM. hit rate 0.89% among 190,000;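 active = inhibition above the mean inhibition across all screened compounds plus 3 SD, cut at about 44% in these data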;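 also: 0% = DMSO only wells and 100% = 100 µM nifuroxazide control wells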
STAT3 activator: STAT3 signaling activation. activation (% of control), % at 5.6 µM. hit rate 0.91% among 190,000. U3A cells, IL-6 STAT3-luciferase reporter, luminescence; 100% = signal with IL-6 EC80 alone;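 active = activation above the screen-wide mean of compound activation plus 3 SD, cut at about 130% in these data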;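 also: 0% = background luminescence of wells with medium and substrate only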
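Detection: reporter luminescence signal / Assay system: STAT1-lacking human U3A cells, STAT3 luciferase reporter / Incubation: compound pre-incubation 1 h before IL-6, then 6 h stimulation at 37 °C / Control set: IL-6-only high control / Read-out: % activation relative to IL-6 control / Probe or stimulus: Interleukin-6, 33 ng/mL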
STAT1 blocker: inhibitors of IFN-gamma induced STAT1 signaling. NIH 3T3 STAT1-luciferase reporter, luminescence. inhibition, % at 5.5 µM. hit rate 0.35% among 200,000. AID 920;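 active = inhibition above a set limit, the mean inhibition across all tested compounds plus 3 SD, cut at about 34% in these data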;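 also: 0% = IFN-gamma with DMSO and 100% = IFN-gamma with 300 µM nifuroxazide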
Numbers without * were called inactive; · = no result given.

SMILES	STAT1 act	APP 5'UTR act	NF-kB expr up	STAT3 inh	STAT3 activator	STAT1 blocker
CCCCOc1ccc(-c2cn3ccccc3n2)cc1[N+](=O)[O-]	131.5*	133.5	4.62*	-1.7	101.7	-35.4
COc1ccc(OCc2cccc(C(=O)NN)c2)cc1	42.8	79.8	2.49	97.8*	19.4	65.2*
CC(=O)c1c(C)[nH]c(C(=O)Nc2nccs2)c1C	132.9*	57.9	2.58	2.2	106.0	-38.3
Cc1cc(C(=O)Nc2ccc3c(c2)OCCO3)co1	120.4	138.1*	4.7*	7.9	101.7	-22.4
O=C(NCc1ccccc1)c1cccc(COc2ccc(Cl)cc2)c1	124.1	76.7	2.05	4.8	101.0	-26.3
Cc1cc(C)c(C(=O)/C=C/c2ccc(C(C)C)cc2)c(=O)[nH]1	95.4	-10.5	1.09	10.8	96.4	5.1
NNC(=O)c1cc2cc3ccccc3nc2s1	136.2*	3.5	1.58	12.4	99.2	-40.5
Cc1cc(NC(=O)c2ccccc2[N+](=O)[O-])ccc1Br	137.9*	46.9	2.23	10.4	94.3	-43.6
CN(C)/C=N/c1ncc(C(=O)c2ccccc2)s1	129.0*	76.2	2.52	0.1	108.8	-32.3
O=c1[nH]c2ccc(Cl)cc2c(-c2ccccc2)c1SC(=S)N1CCCCC1	98.8	-4.4	1.08	-0.6	104.5	1.2
Cc1ccc(NC(=S)c2nc3ccccc3[nH]2)cc1	119.3	193.0*	4.47*	36.6	77.6	-21.4
Clc1ccc(/C=N/NC2=Nc3cccc4cccc2c34)cc1	135.4*	70.0	1.43	-18.7	119.3	-39.2
CCCCCCn1c(C)nc2c(c1=O)c1nc3ccccc3nc1n2/N=C/c1ccco1	98.3	-10.5	0.63	27.1	77.4	0.6
Cc1csc(NC(=O)c2ccc3c(=O)n4c(nc3c2)CCCCC4)n1	120.8	148.3*	1.95	-0.9	102.7	-23.2
Cc1ccc(SCC(=O)Nc2ccc(-c3nc4ccccc4[nH]3)cc2)cc1	132.2*	7.5	1.43	-0.8	101.0	-36.2
CC1=C/C(=N\OS(=O)(=O)c2ccccc2)C(C)=CC1=O	100.5	-94.8	9.78*	9.1	91.3	-0.5
CNc1cnn(-c2ccc(C)cc2)c(=O)c1Cl	128.8*	69.8	2.58	-7.4	108.3	-32.3
CCCCN(Cc1cc2ccccc2[nH]c1=O)S(C)(=O)=O	93.8	21.8	0.93	3.8	99.9	6.8
CCOC(=O)c1c(NCC(C)C)c2ccccc2[nH]c1=O	96.2	-4.5	0.97	19.2	88.1	4.2
c1ccc(-c2noc(CC3CCCCC3)n2)nc1	132.7*	133.2	2.99	16.6	91.4	-37.5
CN(C)CCNC(=S)Nc1ccc(-c2nc3ccccc3[nH]2)cc1	101.8	162.9*	3.7*	20.7	88.8	-1.6
CC1=C/C(=N\OS(=O)(=O)c2ccccc2)C(C(C)C)=CC1=O	99.3	-95.7	5.89*	11.6	93.7	0.8
O=C(Nc1ccccc1Cl)c1cnccn1	94.0	-6.6	1.12	27.2	82.0	7.5
O=c1sc(N2CCN(c3ccccc3F)CC2)nc2ccsc12	139.4*	42.1	3.58*	-1.5	105.6	-44.0
C(=N\NC1=Nc2cccc3cccc1c23)/c1cccnc1	150.1*	73.8	1.03	-27.4	131.4	-54.2
SMILES	STAT1 act	APP 5'UTR act	NF-kB expr up	STAT3 inh	STAT3 activator	STAT1 blocker
COc1c(Cl)cc(Cl)cc1/C=C/C(=O)c1ccc(NC(=O)c2cccs2)cc1	108.6	-11.3	5.66*	-14.5	110.8	-9.6
O=C(Nc1cccc([N+](=O)[O-])c1)c1ccc(-c2ccccc2)cc1	100.6	29.1	1	12.7	89.0	-0.7
CSc1ccc(CNc2ccccn2)cc1	129.0*	40.8	1.98	0.3	100.4	-32.0
Cc1ccccc1-c1cnn(-c2cccc([N+](=O)[O-])c2)c1N	106.9	7.7	1.16	15.2	89.4	-8.1
O=C(Nc1ccc2c(c1)OCO2)c1ccc2c(c1)OCO2	132.1*	138.5*	8.01*	36.4	70.4	-35.9
CNC(=O)Nc1cc(C)nn1C	105.3	26.8	1.11	-3.9	106.6	-6.1
COc1ccc(N2C(=O)CCC2=O)c(OC)c1	140.4*	-7.8	1.07	8.0	98.9	-45.3
COc1cccc(CC(=O)Nc2nc3ccccc3[nH]2)c1	108.7	4.1	1.33	1.9	102.5	-12.6
CC(=O)Nc1ccc2oc(C)nc2c1	106.9	15.4	1.14	2.1	99.6	-8.6
O=c1c2ccccc2cnn1CCOc1ccccc1	60.2	98.5	1.38	89.9*	22.4	43.6*
O=C(CCc1nnc(C2CCCCC2)o1)NCCCOc1cccnc1	99.0	12.0	1.05	7.6	97.1	-0.6
c1ccc(-n2ncc3c(N4CCCCC4)ncnc32)cc1	40.5	114.6	1.97	96.3*	25.1	65.7*
O=C(NCCc1ccccc1)C(=O)Nc1ccc2c(c1)OCCO2	114.6	37.8	2.13	3.1	102.9	-18.2
CCOc1cc(C(=O)OCC(=O)c2cc(C)n(CC3CCCO3)c2C)ccc1OCC(=O)N1CCOCC1 (centres undefined)	83.7	2.6	1.33	-0.5	102.4	16.1
CCOC(=O)/C(C#N)=C/c1cc(C)n(-c2ccc(Br)cc2)c1C	103.1	3.7	1.5	-0.6	107.3	-3.4
COc1ccc(CCNC(=O)Cn2cccc2C(=O)c2ccccc2)c(OC)c1	96.1	21.0	0.93	6.1	96.7	2.7
[O-]/C(=C(\C(=S)Nc1cccc2ccccc12)[n+]1ccccc1)c1ccc(OC(F)F)cc1	95.2	9.2	1.3	-33.4	129.7	4.5
CCCNc1ncnc2c1cnn2-c1ccc(OC)cc1	156.3*	192.9*	5.88*	33.7	77.4	-61.6
COc1cc(CNC(=O)c2cccc(COc3ccc(Cl)cc3)c2)cc(OC)c1	107.2	138.9*	1.86	19.4	82.7	-7.9
Cc1ccc(C2=NNC3(CCOC(C)(C)C3)S2)cc1 (centres undefined)	114.3	177.9*	2.9	16.3	88.8	-17.8
CCOC(=O)c1sc(=NC(=O)c2ccco2)n(C)c1C	129.1*	31.4	2.08	-47.5	142.8*	-32.8
O=C(CSc1ccc(-c2ccc(F)cc2)nn1)N1CCCCC1	111.8	18.1	1.4	0.4	102.1	-12.9
CCN(CC)C(=O)CN1CCN(c2ccccc2F)CC1	94.3	0.9	1.12	5.4	99.7	6.3
O=C(Cc1ccc(Cl)cc1)NNC(=O)Nc1cccc2ccccc12	103.2	18.9	1.14	-5.7	111.9	-3.5
Cc1ccc(-n2sc3ccccc3c2=O)cc1S(=O)(=O)N1CCCCC1	90.9	-22.1	0.97	3.3	100.3	9.8
C=CCn1c(N)c(C(=O)Nc2ccccc2OC)sc1=S	99.2	-2.8	0.85	-1.4	105.1	0.9

From PubChem
